Assay results from ChEMBL document CHEMBL1129454, “HIV protease inhibitory bis-benzamide cyclic ureas: a quantitative structure-activity relationship analysis” (J Med Chem, 1996).
Calls of active or inactive are those of the source. The calls are words filed in the database; no cut-off is given here.

Key:
[1] = target: T1, Human immunodeficiency virus type 1 protease (Human immunodeficiency virus 1, UniProt Q72874); assay: Binding affinity was evaluated on HIV Protease enzyme; not active
Method in brief: (§1)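 Cleavage products were separated by anion-exchange HPLC and the product quantified by fluorescence. Each compound was assayed at least twice and the mean reported; assay SD <±40%.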

[2] = target: T1, Human immunodeficiency virus type 1 protease; assay: Binding affinity was evaluated with recombinant single chain dimeric HIV protease enzyme with a fluorescent substrate; not active; method in brief: as §1
T-cell = assay: The concentration of the antiviral compound required to inhibit HIV RNA synthesis by 90%. viral RNA was quantified by sandwich hybridization assay; not active; format: functional, cell-based
Method in brief: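 Susceptible T-cell lines grown in individual microtiter wells were infected with HIV. Cell-associated viral RNA was measured by RNA hybridization 3 days after infection. […] Assay SD was <±37%. Cytotoxicity was scored separately by tetrazolium dye metabolism, because RNA assay results are valid only at non-cytotoxic doses.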

CC1(C)O[C@@H]2[C@@H](O1)[C@@H](Cc1ccccc1)N(Cc1cccc(C(=O)O)c1)C(=O)N(Cc1cccc(C(=O)O)c1)[C@@H]2Cc1ccccc1
Ki [1]: Not Active
Ki [2]: Not Active
IC90 (T-cell): inactive

COC(=O)c1cccc(CN2C(=O)N(Cc3cccc(C(=O)OC)c3)[C@H](Cc3ccccc3)[C@@H]3OC(C)(C)O[C@H]3[C@H]2Cc2ccccc2)c1
Ki [1]: Not Active
Ki [2]: Not Active
IC90 (T-cell): inactive
